HKDC1 inh: inhibitors of human hexokinase HKDC1; 340,000 tested, 0.16% active; Q2TB90; inhibition, % at 20 µM; recombinant HKDC1, G6PDH/diaphorase resazurin coupled fluorescence;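 active = inhibition above about 35% when tested at 20 µM, limit read from the data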;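 note: plate controls were DMSO wells with enzyme for no effect and DMSO wells lacking enzyme for full effect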
Target sequence (Q2TB90 whole entry, looked up): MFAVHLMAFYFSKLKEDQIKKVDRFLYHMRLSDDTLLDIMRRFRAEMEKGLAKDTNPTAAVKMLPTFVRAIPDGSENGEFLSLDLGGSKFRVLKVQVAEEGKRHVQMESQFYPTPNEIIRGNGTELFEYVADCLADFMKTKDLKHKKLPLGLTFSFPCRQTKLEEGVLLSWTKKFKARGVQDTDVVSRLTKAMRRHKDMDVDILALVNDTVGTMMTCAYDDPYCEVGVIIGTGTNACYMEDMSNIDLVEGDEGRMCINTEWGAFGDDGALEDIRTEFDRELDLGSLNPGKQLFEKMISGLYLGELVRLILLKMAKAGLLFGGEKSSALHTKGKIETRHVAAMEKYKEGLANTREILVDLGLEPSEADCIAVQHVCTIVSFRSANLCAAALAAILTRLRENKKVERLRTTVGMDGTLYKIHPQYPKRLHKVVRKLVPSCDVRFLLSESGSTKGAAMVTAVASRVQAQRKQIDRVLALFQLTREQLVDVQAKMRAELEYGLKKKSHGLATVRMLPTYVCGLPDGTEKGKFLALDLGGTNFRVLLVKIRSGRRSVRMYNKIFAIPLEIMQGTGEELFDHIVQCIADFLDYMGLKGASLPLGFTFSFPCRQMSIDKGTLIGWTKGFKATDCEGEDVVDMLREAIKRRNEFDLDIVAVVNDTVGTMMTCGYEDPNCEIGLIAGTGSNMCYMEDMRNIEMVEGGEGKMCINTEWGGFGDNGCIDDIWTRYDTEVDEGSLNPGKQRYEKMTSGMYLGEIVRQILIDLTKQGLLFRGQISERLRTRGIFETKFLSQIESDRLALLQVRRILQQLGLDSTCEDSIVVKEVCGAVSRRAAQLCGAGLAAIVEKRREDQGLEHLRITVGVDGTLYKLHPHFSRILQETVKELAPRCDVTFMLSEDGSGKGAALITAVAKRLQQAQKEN
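Material: recombinant HKDC1 hexokinase; Amount: HKDC1 at 5 µg/mL; Medium: Tris pH 8.0 buffer with MgCl2, Tween-20, BSA, BME; Schedule: 90 min reaction incubation at room temperature, dark; Technique: coupled resazurin fluorescence, excitation 525 nm, emission 613 nm.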
Diaph inh CS: inhibits diaphorase or chemically oxidizes, flagging diaphorase assay artifacts; inhibition, % at 20 µM; diaphorase resazurin-to-resorufin fluorescence, NADH, 16 min; bacterial (C. kluyveri) enzyme, not human; AID 1217; 190,000 tested, 0.69% active;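 active = primary screen inhibition at 20 µM above a set limit, cut at about 50% in these data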;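 note: plate controls were DMSO with full reaction for no effect and wells lacking NADH for full effect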
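controls = No-NADH positive control and DMSO neutral control | system = Clostridium kluyveri diaphorase enzyme | timing = reaction incubation of 16 min at room temperature | signal = resorufin fluorescence 544/590 nm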
G6PDH counter: inhibits Leuconostoc G6PDH, flagging false hits in G6PDH-based assays; Purified L. mesenteroides G6PDH, diaphorase/resazurin coupled fluorescence, 45 min; AID 1020; 200,000 tested, 0.12% active; inhibition, % at 5 µM; in the data active = inhibition above about 50%
PfGluPho inh: PfG6PD (Plasmodium falciparum) enzyme inhibition; 350,000 tested, 0.78% active; inhibition, % at 20 µM; PfGluPho enzyme, NADPH resazurin-diaphorase fluorescence; AID 504690;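 active = inhibition reaching at least a set limit at 20 µM in the primary screen, cut at about 59% in these data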;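 note: 0% = DMSO wells with substrate and 100% = DMSO wells lacking glucose-6-phosphate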
Diaphorase act: diaphorase activation or chemical reduction counter-screen; Diaphorase/resazurin coupled assay, resorufin fluorescence, 16 min; active compounds read high; 1 = vehicle wells, 0 = NADH-free wells; activation factor at 20 µM; 190,000 tested, 0.005% active; AID 1229;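 active = diaphorase activity raised at least twofold by the compound at 20 µM; inactive = activation factor below 2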
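Measured by – red resorufin fluorescence at 544/590 nm excitation/emission · Test system – Clostridium kluyveri diaphorase, purified enzyme · Incubation – reaction time 16 min, room temperature · Buffer or medium – 50 mM HEPES pH 7.4 with 4.542 mM MgCl2, 0.005% Tween 20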
PfG6PD confirm: PfG6PD inhibition, single-dose confirmed; shares compounds with PfGluPho inh; recombinant PfGluPho, NADPH-diaphorase-resazurin fluorescence; inhibition, % at 20 µM; 2,400 tested, 34% active;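 active = inhibition of at least 50% at 20 µM in any single replicate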;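 note: 0% = DMSO with substrate and 100% = DMSO lacking glucose-6-phosphate substrate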
Diaph ctr 10uM: counter-screen for P. falciparum G6PD inhibitors: diaphorase inhibitors, oxidizers | shares compounds with PfGluPho inh | diaphorase-coupled resazurin reduction, fluorescence, NADPH 10 uM | inhibition, % at 20 µM | 820 tested, 39% active | AID 504862;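 active = average inhibition reaching 50% or more with the compound at 20 µM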;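 note: resorufin red fluorescence formed as diaphorase reduces resazurin using NADPH; 0% = DMSO with enzyme and 100% = DMSO without enzyme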
Diaphorase 30uM: inhibits diaphorase or oxidizes, flagging false PfG6PD hits. Diaphorase/resazurin coupled assay, resorufin fluorescence, 30 uM NADPH. inhibition, % at 20 µM. 820 tested, 29% active. shares compounds with PfGluPho inh;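 active = inhibition averaging 50% or more, tested at 20 µM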;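 note: 0% = DMSO with enzyme and 100% = DMSO wells lacking diaphorase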
Starred values were filed as active, the others as inactive; · = no result shown. A selection: hits, their analogues and other compounds. The true share with any hit is near 1.3%.

SMILES	HKDC1 inh	Diaph inh CS	G6PDH counter	PfGluPho inh	Diaphorase act	PfG6PD confirm	others
O=c1[nH]c2ccc(NS(=O)(=O)c3ccc(F)c(Cl)c3)cc2[nH]1	3	·	·	63*	·	16
CCOC(=O)c1ccc(NC(=O)c2cc3ccccc3o2)cc1	-1	12	6	67*	0.9	-16
COc1ccc(Cl)cc1/C=N/NC(=O)c1c(-c2ccccc2)noc1C	4	·	·	127*	·	99*	Diaph ctr 10uM=96*;Diaphorase 30uM=83*
O=C(Nc1ccc(N2CCOCC2)c(Cl)c1)c1ccc(F)cc1	-5	13	-1	94*	0.9	27
COc1cccc(OCCNc2ccc([N+](=O)[O-])cn2)c1	-2	·	·	2	·	·
O=C(NCCn1cc(SCc2ccc(F)cc2)c2ccccc21)c1c(F)cccc1F	0	11	3	86*	0.9	-11
O=C(CN1C(=O)NC(c2ccccc2)(c2ccccc2)C1=O)N1CCN(c2ccccc2F)CC1	-3	·	·	15	·	·
CC1=C(C(=O)Nc2cccnc2)C(c2cccnc2)n2nc(-c3cccs3)nc2N1 (centres undefined)	-9	0	3	-18	1	·
O=C(CCc1nnc(C2CCCCC2)o1)N1CCN(c2ccccc2F)CC1	0	-7	7	-7	1.1	·
Cc1[nH]c2c(ccc3cccnc32)c1C	2	·	·	18	·	·
Cc1c(C(=O)Nc2ccccc2)cn2c(nc3ccccc32)c1C#N	7	12	16	-11	0.9	·
COc1ccc(O)c(C(=O)C2c3ccccc3C(=O)N2c2ccc(C)cc2)c1 (centres undefined)	3	·	·	66*	·	-6
O=C(O)c1ccc(-c2nc(-c3ccc(Cl)cc3Cl)cs2)cc1	-1	5	1	-23	1	·
Cc1ccc2c(c1)[nH]c1c(N3CCN(Cc4ccccc4)CC3)ncnc12	3	-9	3	61*	1.1	-22
Cc1nnc(N/N=C/c2ccc(Br)cc2)n1N	7	·	·	57	·	·
O=C(N/N=C/c1ccc(O)cc1)c1ccc(NC(=O)c2ccccc2Br)cc1	4	-3	3	0	1	·
COc1cc(Cl)ccc1NC(=O)COc1ccccc1C(=O)N1CCN(c2ccc(O)cc2)CC1	-2	21	6	68*	0.8	42
Oc1cc2c(cc1O)[C@H]1c3ccc(O)c(O)c3OC[C@@]1(O)C2	5	·	·	113*	·	98*	Diaph ctr 10uM=56*;Diaphorase 30uM=30
Cc1occc1C(=O)N(C)CC1CCCN(CCc2ccccc2F)C1 (centres undefined)	0	·	·	3	·	·
CCCCNC(=O)Cn1c(-c2ccc(OC)cc2)noc1=O	-5	18	0	-4	0.8	·
COc1cc(CNc2ccc(O)cc2)cc(Br)c1OCc1ccccc1F	14	38	-17	60*	0.6	16
Cc1ccc2nc3sc(C(=O)N4CCOCC4)c(N)c3cc2c1	3	15	2	84*	0.9	52*	Diaph ctr 10uM=61*;Diaphorase 30uM=40
Cc1cc(/C=C2/NC(=O)N(Cc3ccccc3F)C2=O)c(C)n1C	-8	20	-6	28	0.8	·
CN1CCc2cccc3c2[C@H]1Cc1ccc(O)c(O)c1-3	4	78*	44	87*	0.2	89*	Diaph ctr 10uM=21;Diaphorase 30uM=3
C#CCOCCOCCOCCNc1nc(N2CCN(C(=O)CCCCCCCCCCNC(=O)[C@@H]([C@H](C)O)n3cc(C)nn3)CC2)nc(N2CCN(C(=O)CCCCCCCCCCNC(=O)[C@@H]([C@H](C)O)n3cc(C)nn3)CC2)n1	4	·	·	18	·	·
SMILES	HKDC1 inh	Diaph inh CS	G6PDH counter	PfGluPho inh	Diaphorase act	PfG6PD confirm	others
CN(C)c1ccc(/C=N/NC(=O)COc2ccccc2)cc1	1	8	-6	3	0.9	·
O=S(=O)(c1ccc(=S)[nH]c1)N1CCCC1	9	·	·	60*	·	41
Cc1nc2cc(C)c(C)cc2s1	15	3	4	-12	1	·
COc1ccc(Br)cc1/C=N/NC(=O)CNC(=O)C1COc2ccccc2O1 (centres undefined)	12	·	·	119*	·	103*	Diaph ctr 10uM=97*;Diaphorase 30uM=77*
CC(=NNC(=S)N1CCN(c2ccccn2)CC1)c1nccs1	-36	·	·	93*	·	57*	Diaph ctr 10uM=-3;Diaphorase 30uM=4
COc1cccc(CSc2nnc(CSc3nc4nc(C)cc(C)n4n3)s2)c1	34	29	29	27	0.7	·
COc1ccccc1C(=O)Nc1nc2ccccc2s1	6	·	·	26	·	·
O=[N+]([O-])c1cc2cccnc2c2ncccc12	4	·	·	18	·	·
CCN(c1ccccc1)S(=O)(=O)c1ccc(N2CCN(c3ccc(O)cc3)CC2)nc1	11	·	·	76*	·	16
O=C1N=C(c2ccccc2)S/C1=C\c1cccs1	4	27	-3	63*	0.7	30
COc1ccc(NCc2cc3ccccc3[nH]c2=O)cc1	4	31	23	25	0.7	·
CC(C)CC(=O)NC(NC(=S)Nc1sc2c(c1C#N)CCCC2)C(Cl)(Cl)Cl (centres undefined)	-2	25	7	-18	0.7	·
Clc1ccc(N=c2ssnc2Cl)cc1	-37	2	3	-9	1	·
O=C1COc2ccc(-c3csc(NCCc4ccccc4)n3)cc2N1	-7	22	-2	61*	0.8	9
CCN(CC)c1ccc(NC(=O)c2ccccc2)cc1S(=O)(=O)Nc1ccccc1OC	-14	22	6	74*	0.8	31
Cc1cccc(-n2c(=S)[nH]c3sc4c(c3c2=O)CCc2ccccc2-4)c1	6	70*	0	67*	0.3	52*	Diaph ctr 10uM=-24;Diaphorase 30uM=6
O=C(Nc1nnc(S(=O)(=O)N2CCCCC2)s1)c1cccc(Br)c1	2	·	·	100*	·	61*	Diaph ctr 10uM=69*;Diaphorase 30uM=46
[O-]/[N+](=C\c1ccncc1)c1ccccc1	-4	17	9	74*	0.8	52*	Diaph ctr 10uM=35;Diaphorase 30uM=9
CN(NS(=O)(=O)c1ccc([N+](=O)[O-])cc1)c1ccccc1	·	·	·	82*	·	55*	Diaph ctr 10uM=91*;Diaphorase 30uM=85*
C=CCOC(=O)C1=C(C)N=c2s/c(=C3\C(=O)N(CC(=O)O)c4ccccc43)c(=O)n2C1c1ccc(OC)cc1 (centres undefined)	2	·	·	60*	·	-7
Cc1cccc(C)c1NC(=O)Cn1nnc(-c2ccc(N3CCOCC3)cc2)n1	-9	-2	-5	-5	1	·
CCOC(=O)C1=C(C)N(C)C(=O)NC1c1c(C)nn(-c2ccc(C)cc2)c1Cl (centres undefined)	1	2	4	-12	1	·
O=C(CNC(=O)c1cccs1)N=Nc1c(O)[nH]c2ccc([N+](=O)[O-])cc12	3	·	·	-18	·	·
CCN(CC)CCCN1C=C2C(=O)C(C)(OC(=O)CCc3ccccc3)C(=O)C=C2C=C1c1ccc(C#N)cc1 (centres undefined)	13	·	·	30	·	·
NC(=O)CSc1nnc(-c2ccccc2Br)n1-c1cccc(C(F)(F)F)c1	-5	9	13	69*	0.9	59*	Diaph ctr 10uM=59*;Diaphorase 30uM=55*
O=C(Nc1nnc(S(=O)(=O)N2CCOCC2)s1)c1ccc(F)cc1	-5	·	·	86*	·	56*	Diaph ctr 10uM=30;Diaphorase 30uM=45

High-throughput results: PubChem BioAssay, Sanford-Burnham Center for Chemical Genomics
